# Source: ChEMBL document CHEMBL1138836, “4-[5-Fluoro-3-[4-(2-methyl-1H-imidazol-1-yl)benzyloxy]phenyl]-3,4,5,6- tetrahydro-2H-pyran-4-carboxamide, an orally active inhibitor of 5-lipoxygenase with improved pharmacokinetic and toxicology characteristics” (J Med Chem, 2004)
# pIC50: −log10 of the molar value.
# Columns and labels:
# [1] = target: T1, Polyunsaturated fatty acid 5-lipoxygenase (Homo sapiens, UniProt P09917); test: Inhibition of 5-Lipoxygenase (5-LO) of human whole blood (HWB); assay type: tissue-based
# T1 sequence (P09917 whole entry): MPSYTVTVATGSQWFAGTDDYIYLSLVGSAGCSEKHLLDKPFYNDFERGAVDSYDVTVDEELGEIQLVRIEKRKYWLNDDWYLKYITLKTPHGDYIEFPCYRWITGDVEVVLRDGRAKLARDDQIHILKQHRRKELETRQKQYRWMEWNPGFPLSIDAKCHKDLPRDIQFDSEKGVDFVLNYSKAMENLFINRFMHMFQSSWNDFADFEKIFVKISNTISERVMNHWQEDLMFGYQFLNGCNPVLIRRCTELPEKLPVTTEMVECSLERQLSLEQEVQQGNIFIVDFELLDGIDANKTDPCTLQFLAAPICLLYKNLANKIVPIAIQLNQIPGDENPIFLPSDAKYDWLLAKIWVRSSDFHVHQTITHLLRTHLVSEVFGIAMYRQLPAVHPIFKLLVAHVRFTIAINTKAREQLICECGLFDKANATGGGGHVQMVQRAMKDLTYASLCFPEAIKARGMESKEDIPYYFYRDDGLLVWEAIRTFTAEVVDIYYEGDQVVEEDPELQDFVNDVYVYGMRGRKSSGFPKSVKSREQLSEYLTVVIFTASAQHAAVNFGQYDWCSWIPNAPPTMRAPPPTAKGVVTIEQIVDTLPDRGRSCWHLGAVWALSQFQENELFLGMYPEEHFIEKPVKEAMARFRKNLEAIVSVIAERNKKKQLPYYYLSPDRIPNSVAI
# Mus musculus = test: In vivo potency was determined after oral administration to mice by the PAF (platelet activating factor) induced thrombosis assay; assay type: functional
# Outline: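 Male […] mice were dosed orally, then given platelet activating factor to induce thrombosis. ED50 reported in mg/kg.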
# [2] = Bioavailability of compound at 3 mg/kg in guinea pig […]; assay type: ADME, organism-based, Cavia porcellus; details: in vivo, iv
# Outline: (§1)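 Oral bioavailability derived from oral and intravenous pharmacokinetic data. Doses: monkey 5 mg/kg oral vs 3 mg/kg iv; rat and guinea pig 10 mg/kg oral vs 3 mg/kg iv.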
# [3] = Bioavailability of compound at 3 mg/kg in monkey […]; assay type: ADME, organism-based; details: cercopithecidae, in vivo, iv; outline: as §1
# [4] = Oral bioavailability of compound at 5 mg/kg in monkey; assay type: ADME, organism-based; details: cercopithecidae, in vivo; outline: as §1
# [5] = Maximum concentration of compound found in plasma at 5 mg/kg after oral administration; assay type: ADME, organism-based; parameters: dose 5 mg/kg, route oral; details: cercopithecidae
# Outline: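 Male cynomolgus monkeys, three animals, single 5 mg/kg oral dose with plasma concentration followed over time. Values are mean ± SEM (n = 3), Cmax in μg/mL.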
# [6] = Bioavailability of compound at 10 mg/kg in rat after oral administration; assay type: ADME, organism-based; details: in vivo; outline: as §1
# [7] = Bioavailability of compound at 3 mg/kg in rat […]; assay type: ADME, organism-based; details: in vivo, iv; outline: as §1
# [8] = Bioavailability of compound at 10 mg/kg in guinea pig after oral administration; details: in vivo
Compound,pIC50 [1],ED50 (Mus musculus) [mg/kg],also measured
Cc1nccn1-c1ccc(COc2cc(F)cc(C3(O)CCOCC3)c2)cc1,< 6.00,–,–
Cc1nccn1-c1ccc(COc2cc(F)cc(C3(S(C)(=O)=O)CCOCC3)c2)cc1,< 6.00,–,–
Cc1nccn1-c1ccc(COc2cc(F)cc(C3([S+](C)[O-])CCOCC3)c2)cc1 (stereo unspecified),< 6.00,–,–
CCOC(=O)C1(c2cc(F)cc(OCc3ccc(-n4ccnc4C)cc3)c2)CCOCC1,6.70,16,–
COC1(c2cc(F)cc(OCc3ccc(-n4ccnc4C)cc3)c2)CCOCC1,7.22,2,–
Cc1nccn1-c1ccc(COc2cc(F)cc(C3(C(N)=O)CCOCC3)c2)cc1,6.47,–,bioavailability [2]: 108%; bioavailability [3]: 88%; bioavailability [4]: 88%; Cmax [5]: 1570 ng/mL; bioavailability [6]: 102%; bioavailability [7]: 102%; bioavailability [8]: 108%
Cc1nccn1-c1ccc(COc2cc(F)cc(C3(C(=O)N(C)C)CCOCC3)c2)cc1,6.09,> 20,–
CSC1(c2cc(F)cc(OCc3ccc(-n4ccnc4C)cc3)c2)CCOCC1,7.14,5,–
CC(=O)C1(c2cc(F)cc(OCc3ccc(-n4ccnc4C)cc3)c2)CCOCC1,6.89,12,–
CNC(=O)C1(c2cc(F)cc(OCc3ccc(-n4ccnc4C)cc3)c2)CCOCC1,6.55,13,–
Cc1nccn1-c1ccc(COc2cc(F)cc(C3(C(=O)O)CCOCC3)c2)cc1,< 6.00,–,–
CCOC1(c2cc(F)cc(OCc3ccc(-n4ccnc4C)cc3)c2)CCOCC1,7.10,5,–
